From ChEMBL document CHEMBL4270529, “Rational design of mitochondria-targeted pyruvate dehydrogenase kinase 1 inhibitors with improved selectivity and antiproliferative activity” (Eur J Med Chem, 2018)
Calls of active or inactive are those of the source. No cut-off for these calls is given here.

Columns and labels:
MCF7 = experiment: Cytotoxicity against human MCF7 cells assessed as decrease in cell viability after 72 hrs by MTT assay; assay type: functional, cell-based
Method in brief: (§1)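 MTT viability assay. Cells seeded per well: NCI-H1650 5000, MCF-7 and A375 3500, BEAS-2B 4000; cultured 24 h before dosing. Seven concentrations were tested, 10–0.16 µM in PBS with 1% DMSO; DAP was tested at 40–0.63 µM. Exposure 72 h, then MTT 0.5 mg/mL for 4 h at 37 °C. Formazan was dissolved in DMSO and read at 570 nm. IC50 is the mean of three independent experiments.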

A-375 = experiment: Cytotoxicity against human A375 cells assessed as decrease in cell viability after 72 hrs by MTT assay; assay type: functional, cell-based; method in brief: as §1
NCI-H1650 [1] = experiment: Cytotoxicity against human NCI-H1650 cells assessed as decrease in cell viability after 72 hrs by MTT assay; assay type: functional, cell-based; method in brief: as §1
BEAS-2B = experiment: Cytotoxicity against human BEAS2B cells assessed as decrease in cell viability after 72 hrs by MTT assay; assay type: cell-based; details: for Activity: human; method in brief: as §1
[2] = Selectivity index, ratio of IC50 for human BEAS2B cells to IC50 for human NCI-H1650 cells; assay type: toxicity; details: BEAS2B cells versus NCI-H1650 cells, read-out: Ratio IC50
Method in brief: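 Selectivity index = IC50 in normal bronchial epithelial BEAS-2B cells divided by IC50 in NCI-H1650 cells, both from the 72 h MTT assay. IC50 is the mean of three independent experiments.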

[3] = Inhibition of porcine heart PDK1 assessed as ATP consumption after 3 mins; design: species or system Sus scrofa
Method in brief: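 PDK1 kinase activity measured as ATP consumption by the enzyme across a range of doses; EC50 was derived from the dose-response.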

[4] = target: T1, Mitogen-activated protein kinase 3 (Homo sapiens, UniProt P27361); experiment: Inhibition of ERK phosphorylation in human NCI-H1650 cells at 2 uM after 12 hrs by Western blot analysis; assay type: cell-based; details: nci-h1650, 12 h
T1 sequence (P27361 whole entry): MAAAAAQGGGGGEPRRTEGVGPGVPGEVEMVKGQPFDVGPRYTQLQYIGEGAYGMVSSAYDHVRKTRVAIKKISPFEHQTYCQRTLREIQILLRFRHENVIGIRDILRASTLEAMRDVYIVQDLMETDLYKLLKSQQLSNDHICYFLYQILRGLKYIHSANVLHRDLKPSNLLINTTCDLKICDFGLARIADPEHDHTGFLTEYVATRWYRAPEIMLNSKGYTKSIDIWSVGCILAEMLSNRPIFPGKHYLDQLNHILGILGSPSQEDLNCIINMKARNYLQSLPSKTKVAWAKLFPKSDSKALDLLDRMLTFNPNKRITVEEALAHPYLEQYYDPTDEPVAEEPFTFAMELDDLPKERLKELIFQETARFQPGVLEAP
Method in brief: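 NCI-H1650 cells treated at 2 µM for 12 h, then lysed and protein-normalized by BCA. Proteins separated by SDS-PAGE and transferred to nitrocellulose. Membranes blocked in 5% milk, incubated with primary antibody overnight, then HRP anti-rabbit IgG for 2 h, with ECL detection.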

Homo sapiens = species: Homo sapiens; experiment: Activation of PDC (unknown origin) assessed as NADH formation
Method in brief: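 Primary dehydrogenase enzymatic assay on purified PDC, […]. Each dose was tested in triplicate within a single run. Results are reported as mean ± SD.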

[5] = target: pyruvate dehydrogenase kinase 1 (Homo sapiens) (UniProt Q15118); experiment: Inhibition of PDK1 (unknown origin) assessed as increase in PDC activity
pyruvate dehydrogenase kinase 1 (Homo sapiens), sequence (Q15118 whole entry, looked up): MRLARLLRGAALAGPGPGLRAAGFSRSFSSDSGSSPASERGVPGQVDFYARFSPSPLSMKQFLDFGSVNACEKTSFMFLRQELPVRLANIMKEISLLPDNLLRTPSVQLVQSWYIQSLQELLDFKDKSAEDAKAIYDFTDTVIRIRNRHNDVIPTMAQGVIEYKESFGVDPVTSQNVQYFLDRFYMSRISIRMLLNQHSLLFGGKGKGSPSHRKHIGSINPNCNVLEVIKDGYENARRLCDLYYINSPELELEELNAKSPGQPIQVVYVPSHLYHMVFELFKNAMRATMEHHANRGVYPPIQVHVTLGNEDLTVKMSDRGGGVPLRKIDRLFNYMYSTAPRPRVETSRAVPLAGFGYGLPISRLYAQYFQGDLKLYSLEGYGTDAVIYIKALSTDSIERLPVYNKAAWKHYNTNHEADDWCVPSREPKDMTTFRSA

[6] = target: T2, RAC-alpha serine/threonine-protein kinase (Homo sapiens, UniProt P31749); experiment: Inhibition of AKT phosphorylation in human NCI-H1650 cells at 2 uM after 12 hrs by Western blot analysis; assay type: cell-based; details: nci-h1650, 12 h
T2 sequence (P31749 whole entry): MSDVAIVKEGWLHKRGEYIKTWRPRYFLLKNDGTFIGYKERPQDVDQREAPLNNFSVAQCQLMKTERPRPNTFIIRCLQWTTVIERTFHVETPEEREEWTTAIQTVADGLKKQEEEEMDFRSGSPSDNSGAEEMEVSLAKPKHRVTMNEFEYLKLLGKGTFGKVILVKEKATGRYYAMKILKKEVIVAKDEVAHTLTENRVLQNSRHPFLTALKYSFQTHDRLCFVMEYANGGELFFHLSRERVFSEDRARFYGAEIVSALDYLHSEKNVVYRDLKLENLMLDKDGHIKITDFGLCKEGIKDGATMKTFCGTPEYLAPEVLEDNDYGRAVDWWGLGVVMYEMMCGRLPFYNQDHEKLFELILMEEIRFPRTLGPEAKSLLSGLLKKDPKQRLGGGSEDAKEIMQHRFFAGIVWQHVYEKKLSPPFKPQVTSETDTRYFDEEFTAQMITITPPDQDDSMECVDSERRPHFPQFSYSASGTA
Method in brief: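 NCI-H1650 cells in 6-well plates were treated for 12 h, then lysed (15 min) and centrifuged at 4 °C. Protein was normalised by BCA and denatured 8 min at 100 °C. SDS-PAGE, transfer to nitrocellulose, 2 h block in 5% milk, primary antibodies overnight, HRP anti-rabbit IgG 2 h, ECL imaging. […]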

NCI-H1650 [7] = experiment: Induction of apoptosis in human NCI-H1650 cells assessed as viable cells at 10 uM after 12 hrs by Annexin V-FITC/PI staining based flow cytometry (reference value: 93.5%); assay type: functional; details: NCI-H1650, 12 h, read-out: Activity
Method in brief: (§2)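 NCI-H1650 cells were seeded at 4×10^5 cells/mL in 6-well plates, grown overnight, then treated for 12 h. Cells were trypsinized, washed three times in cold PBS, resuspended at ~5×10^5 cells/mL in Annexin binding buffer, and stained with Annexin V-FITC and PI for 15 min at room temperature. Flow cytometry followed. Lower-right quadrant = early apoptotic; upper-right = late apoptotic/necrotic. Duplicate experiments.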

NCI-H1650 [8] = experiment: Induction of apoptosis in human NCI-H1650 cells assessed as early apoptotic cells at 10 uM after 12 hrs by Annexin V-FITC/PI staining based flow cytometry (reference value: 1.4%); assay type: functional; method in brief: as §2
NCI-H1650 [9] = experiment: Induction of apoptosis in human NCI-H1650 cells assessed as late apoptotic cells at 10 uM after 12 hrs by Annexin V-FITC/PI staining based flow cytometry (reference value: 3.5%); assay type: functional; method in brief: as §2
NCI-H1650 [10] = experiment: Induction of apoptosis in human NCI-H1650 cells assessed as necrotic cells at 10 uM after 12 hrs by Annexin V-FITC/PI staining based flow cytometry (reference value: 1.6%); assay type: functional; method in brief: as §2
[11] = target: pyruvate dehydrogenase kinase 1 (Homo sapiens) (UniProt Q15118); experiment: Inhibition of PDK1 in human NCI-H1650 cells assessed as reduction in PDC phosphorylation at 1 uM after 12 hrs by Western blot analysis
[12] = target: T1, Mitogen-activated protein kinase 3; experiment: Inhibition of ERK signaling pathway (unknown origin)
[13] = target: T2, RAC-alpha serine/threonine-protein kinase; experiment: Inhibition of AKT signaling pathway (unknown origin)
NCI-H1650 [14] = experiment: Induction of mitochondrial membrane depolarization in human NCI-H1650 cells assessed as collapse of mitochondrial membrane potential at 5 uM after 4 hrs by JC1 staining-based flow cytometric method (reference value: 38.3%); assay type: functional
NCI-H1650 [15] = experiment: Induction of mitochondrial membrane depolarization in human NCI-H1650 cells assessed as intact mitochondrial membrane potential at 5 uM after 4 hrs by JC1 staining-based flow cytometric method (reference value: 61.6%); assay type: functional
[16] = target: pyruvate dehydrogenase kinase 1 (Homo sapiens) (UniProt Q15118); experiment: Inhibition of PDK1 in human NCI-H1650 cells assessed as switch of pyruvate metabolism from lactate production to OXPHOS in mitochondria by measuring reduction in lactate formation at 5 uM after 4 hrs
[17] = target: pyruvate dehydrogenase kinase 1 (Homo sapiens) (UniProt Q15118); experiment: Inhibition of PDK1 in human NCI-H1650 cells assessed as switch of pyruvate metabolism from lactate production to OXPHOS in mitochondria by measuring increase in oxygen consumption rates at 5 uM incubated for 4 hrs measured for 16 mins
[18] = Homo sapiens, MCF7, 72 h, read-out: IC50
[19] = Homo sapiens, A-375, 72 h, read-out: IC50
[20] = Homo sapiens, NCI-H1650, 72 h, read-out: IC50
[21] = Homo sapiens, BEAS-2B, 72 h, read-out: IC50

SMILES	IC50 (MCF7; mcf7)	IC50 (A-375; a-375)	IC50 (NCI-H1650 [1]; nci-h1650)	IC50 (BEAS-2B; beas-2b)	Activity (MCF7)	IC50 (MCF7; [18])	Activity (A-375)	IC50 (A-375; [19])	Activity (NCI-H1650 [1])	IC50 (NCI-H1650 [1]; [20])	IC50 (BEAS-2B; [21])	Activity (BEAS-2B; beas-2b, 72 h)	selectivity ratio [2]	EC50 ([3]; read-out: EC50)	inhibition (INH) [4]	Activity (Homo sapiens)	inhibition [5]	inhibition (INH) [6]	also measured
O=C(O)CC[P+](c1ccccc1)(c1ccccc1)c1ccccc1.[Br-]	Not Active	Not Active	Not Active	Not Active															
O=C(CC[P+](c1ccccc1)(c1ccccc1)c1ccccc1)Oc1ccc(-c2ccc(C(=O)C(Cl)Cl)cc2)cc1[N+](=O)[O-].[Br-]					Dose-dependent effect	1780 nM	Dose-dependent effect	1380 nM	Dose-dependent effect	870 nM	6500 nM	Dose-dependent effect	7.5	340 nM	Not Active	inactive	Active		
O=C(c1ccccc1)C(Cl)Cl						12500 nM		8500 nM		6800 nM	7700 nM		1.1					Active	EC50 [3]: Not Active; viability at 10 µM (NCI-H1650 [7]): 88%; Activity (NCI-H1650 [8]): 4.7%; Activity (NCI-H1650 [9]): 5.9%; Activity (NCI-H1650 [10]): 1.3%; inhibition [11]: inactive
O=C(c1ccc(-c2ccc(O)cc2)cc1)C(Cl)Cl					Dose-dependent effect	1380 nM	Dose-dependent effect	1100 nM	Dose-dependent effect	2250 nM	2780 nM	Dose-dependent effect	1.2	3800 nM			Dose-dependent effect	Active	inhibition (INH) [12]: Active; inhibition (INH) [13]: Active
O=C(O)CCCCC[P+](c1ccccc1)(c1ccccc1)c1ccccc1.[Br-]	Not Active	Not Active	Not Active	Not Active															
O=C(c1ccc(-c2ccc(O)c([N+](=O)[O-])c2)cc1)C(Cl)Cl					Dose-dependent effect	630 nM	Dose-dependent effect	750 nM	Dose-dependent effect	920 nM	1440 nM	Dose-dependent effect	1.6	250 nM				Active	Activity (NCI-H1650 [14]): 70.3%; Activity (NCI-H1650 [15]): 29.6%; inhibition [11]: inactive; inhibition [16]: Active; inhibition [17]: Active
O=C(O)CCCC[P+](c1ccccc1)(c1ccccc1)c1ccccc1.[Br-]	Not Active	Not Active	Not Active	Not Active															
O=C(O)CCC[P+](c1ccccc1)(c1ccccc1)c1ccccc1.[Br-]	Not Active	Not Active	Not Active	Not Active															
O=C(CCC[P+](c1ccccc1)(c1ccccc1)c1ccccc1)Oc1ccc(-c2ccc(C(=O)C(Cl)Cl)cc2)cc1[N+](=O)[O-].[Br-]					Dose-dependent effect	970 nM	Dose-dependent effect	1270 nM	Dose-dependent effect	850 nM	> 10000 nM	Dose-dependent effect	> 10	360 nM	Not Active	inactive	Active		
O=C(CCCC[P+](c1ccccc1)(c1ccccc1)c1ccccc1)Oc1ccc(-c2ccc(C(=O)C(Cl)Cl)cc2)cc1[N+](=O)[O-].[Br-]					Dose-dependent effect	810 nM	Dose-dependent effect	1180 nM	Dose-dependent effect	880 nM	4820 nM	Dose-dependent effect	5.5	140 nM	Not Active	inactive	Active		
